DNMT1 inh = inhibitors of human DNMT1. hit rate 0.83% among 360,000. P26358. inhibition (reported as % activation of signal), % at 10 µM. DNMT1 molecular beacon, Hinp1I cleavage, fluorescence; in the data active means inhibition above about 50%
STEP inh = blocks human striatal-enriched tyrosine phosphatase; inhibition, % at 20 µM; P54829; recombinant STEP, OMFP fluorogenic substrate, fluorescence; hit rate 0.25% among 360,000;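 active means inhibition at 20 µM, scaled per plate between control wells, above about 37%, limit read from the data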;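 further: 0% = DMSO with enzyme and substrate and 100% = substrate only without enzyme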
Target sequence (P54829 whole entry, looked up): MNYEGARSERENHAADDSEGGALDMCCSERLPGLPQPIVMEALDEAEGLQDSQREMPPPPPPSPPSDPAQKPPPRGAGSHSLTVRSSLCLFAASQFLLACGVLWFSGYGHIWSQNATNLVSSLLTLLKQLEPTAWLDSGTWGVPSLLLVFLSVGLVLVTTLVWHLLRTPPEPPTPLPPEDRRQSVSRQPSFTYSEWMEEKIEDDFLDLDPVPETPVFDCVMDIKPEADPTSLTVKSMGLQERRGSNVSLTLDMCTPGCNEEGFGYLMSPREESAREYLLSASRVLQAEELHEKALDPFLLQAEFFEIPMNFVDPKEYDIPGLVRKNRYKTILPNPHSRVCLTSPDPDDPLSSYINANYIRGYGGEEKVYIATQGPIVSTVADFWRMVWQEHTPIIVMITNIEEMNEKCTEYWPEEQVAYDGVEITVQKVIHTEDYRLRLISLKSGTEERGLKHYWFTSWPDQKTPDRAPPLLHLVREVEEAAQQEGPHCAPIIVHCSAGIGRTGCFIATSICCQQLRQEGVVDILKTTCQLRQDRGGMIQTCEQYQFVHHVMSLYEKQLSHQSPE
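Test system: STEP tyrosine phosphatase / Reagent: OMFP at 25 µM / Doses: 20 µM, 1% DMSO / Read-out: percent inhibition scaled to no-enzyme and uninhibited-enzyme controls, plate-pattern corrected / Detection: FITC-channel fluorescence of OMFP product / Medium: Bis-Tris buffer pH 6.0, 2.5 mM DTT, 0.005% Tween 20 / Schedule: 20 min at room temperature, dark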
LMPTP inh = LMPTP (human) inhibition | P24666 | recombinant LMPTP-A, OMFP fluorogenic substrate, fluorescence intensity | inhibition, % at 20 µM | hit rate 0.22% among 360,000;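 active means compounds that cut the enzyme signal by at least half of the control window in the single-dose screen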;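 further: plate controls were DMSO wells with enzyme plus substrate for no effect and substrate without enzyme for full effect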
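Assay system: LMPTP-A, protein tyrosine phosphatase of low molecular weight / Medium: pH 6.0 Bis-Tris buffer with DTT and Triton X-100 / Schedule: 50 min enzyme reaction at room temperature, protected from light / Measured by: endpoint fluorescence intensity from OMFP dephosphorylation / Read-out basis: % inhibition relative to no-enzyme and uninhibited control wells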
Scp-1 inhibitor = blocks human Scp-1 phosphatase activity; Q9GZU7; Recombinant Scp1, phosphopeptide, malachite green phosphate absorbance; inhibition, % at 20 µM; hit rate 0.88% among 340,000;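 active means inhibition above about 50% at 20 µM, limit read from the data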;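 further: plate controls were DMSO wells with enzyme for no effect and wells lacking enzyme for full effect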
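Material: truncated SCP-1 phosphatase (76-261aa) / Buffer or medium: 50 mM Tris acetate pH 5.5, 0.005% Tween-20, 10 mM MgCl2 / Compound dosing: one concentration, 20 µM, with 1.0% DMSO / Incubation: 45 min room-temperature reaction, 5 min colour, 30 min stabiliser / Detection: colorimetric free-phosphate detection, absorbance 630 nm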
SUMO1 PPI mod = alters human SUMO1 binding to SIM partners; AID 602429; hit rate 0.33% among 360,000; inhibition, % at 20 µM; P63165; SUMO1 binding to a labelled peptide, TR-FRET, 1 h; in the data active means inhibition above about 37%
Target sequence (P63165 whole entry, looked up): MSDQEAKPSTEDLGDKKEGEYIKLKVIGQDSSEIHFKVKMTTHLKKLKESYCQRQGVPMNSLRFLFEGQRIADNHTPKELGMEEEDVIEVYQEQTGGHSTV
The depositor's hits bear a star. Most compounds without a hit are left out; they make up all but 1.7% or so of the library.

For CN1CCCN(C(=O)c2ccc(Cl)s2)CC1 the results were DNMT1 inh 0.1, STEP inh -2.6, LMPTP inh -1.9, Scp-1 inhibitor -8.3 and SUMO1 PPI mod -1.7.
For COc1cc([C@H]2c3[nH]c4ccccc4c3C[C@H]3C(=O)N4[C@@H](c5cc(OC)c(OC)c(OC)c5)c5[nH]c6ccccc6c5C[C@H]4C(=O)N23)cc(OC)c1OC the results were DNMT1 inh 52.0*, STEP inh -3.2, LMPTP inh 3.5, Scp-1 inhibitor -0.2 and SUMO1 PPI mod 13.2.
S=C1NC[C@H](Cc2ccccc2)N1CCCCC1CCCCC1 was read as DNMT1 inh -10.4, STEP inh 0.3, LMPTP inh 2.0, Scp-1 inhibitor -0.2 and SUMO1 PPI mod 4.2.
O=C(CSc1ccccc1F)NC(=O)NCc1ccco1 was read as DNMT1 inh 8.9, STEP inh 1.7, LMPTP inh -0.2, Scp-1 inhibitor 25.4 and SUMO1 PPI mod 1.7.
For Cc1nc(N)nc(N)c1/C=C/C(C)(C)c1ccc(Cl)cc1 the results were DNMT1 inh 0.2, STEP inh 5.8, LMPTP inh 80.8*, Scp-1 inhibitor 6.3 and SUMO1 PPI mod 4.8.
Screening CCOC(=O)c1c(C)oc2c1c(C=NCCO)c(O)c1ccccc12 returned DNMT1 inh 10.2, STEP inh -1.6, LMPTP inh 4.6, Scp-1 inhibitor -1.4 and SUMO1 PPI mod 45.7*.
Cc1nc(CSc2nsc(/C=C/N(C)C)c2C#N)cs1 was read as DNMT1 inh -10.9, STEP inh -1.4, LMPTP inh 1.5, Scp-1 inhibitor -1.2 and SUMO1 PPI mod -8.8.
N=C1/C(=C\c2ccc(-c3ccc(C(=O)O)cc3)o2)C(=O)N=C2SC=C(c3ccccc3)N12 was read as DNMT1 inh 40.1, STEP inh 60.6*, LMPTP inh 65.4*, Scp-1 inhibitor 81.1* and SUMO1 PPI mod 109.9*.
`COc1ccc(-c2cc(NC(C)=O)c3ncc(-c4ccccc4)n3c2)c(OC)c1` gave DNMT1 inh -7.6, STEP inh -2.0, LMPTP inh 2.9 and SUMO1 PPI mod -5.4.
For N#Cc1c(NC(=O)/C=C/C(=O)O)sc2c1CCN(Cc1ccccc1)C2 the results were DNMT1 inh 37.0, STEP inh 2.0, LMPTP inh 47.4*, Scp-1 inhibitor 67.5* and SUMO1 PPI mod 10.2.
`COc1ccc(NC(=O)NNC(=O)c2ccc(-c3ccccc3)cc2)c(OC)c1` gave DNMT1 inh 2.2, STEP inh 5.2, LMPTP inh 3.8, Scp-1 inhibitor 1.7 and SUMO1 PPI mod 2.1.
Screening CN(Cc1ccccc1)C1=CC(=[N+]2CCCC2)CC(C)(C)C1 returned DNMT1 inh 1.7, STEP inh 0.8, LMPTP inh 0.4, Scp-1 inhibitor 102.9* and SUMO1 PPI mod -3.5.
`C[C@H](CO)N1C[C@H](C)[C@@H](CN(C)S(=O)(=O)c2cn(C)cn2)Oc2ccc(NC(=O)Nc3ccc4c(c3)OCO4)cc2C1=O` gave DNMT1 inh -1.4, STEP inh -0.9, LMPTP inh -0.5, Scp-1 inhibitor -5.0 and SUMO1 PPI mod -4.3.
For COC(=O)[C@]1(C)N[C@H](CN(C)C(=O)c2ccc(F)cc2)[C@@H]2C(=O)N(C)C(=O)[C@@H]21 the results were DNMT1 inh 6.4, STEP inh -2.6, LMPTP inh -2.6, Scp-1 inhibitor 8.2 and SUMO1 PPI mod -1.9.
Screening Cc1ccc(-c2ccc(CCC(=O)O)n2Cc2ccco2)cc1 returned DNMT1 inh 56.7*, STEP inh -16.7, LMPTP inh 6.2, Scp-1 inhibitor -3.6 and SUMO1 PPI mod 2.3.
Screening C#CCOCCOCCOCCNc1nc(N2CCN(C(=O)CCCCCCCCCCNC(=O)Cn3cc(C[C@@H](C)O)nn3)CC2)nc(N2CCN(C(=O)CCCCCCCCCCNC(=O)[C@H](CCCN=C(N)N)n3cc(C[C@@H](C)CC)nn3)CC2)n1 returned DNMT1 inh -108.0, STEP inh 5.3, LMPTP inh 13.4, Scp-1 inhibitor 25.0 and SUMO1 PPI mod 105.5*.
`N#Cc1cccc(NC(=O)CSc2ccc3c4c(cccc24)C(=O)c2ccccc2-3)c1` gave DNMT1 inh 82.2*, STEP inh -8.8, LMPTP inh 27.1, Scp-1 inhibitor 41.8 and SUMO1 PPI mod -14.5.
For Cc1cc(N2CCN(C(=O)c3cccs3)CC2)c(F)cc1[N+](=O)[O-] the results were DNMT1 inh 1.6, STEP inh -2.7, LMPTP inh 0.7, Scp-1 inhibitor -11.4 and SUMO1 PPI mod 18.8.
For C#CCOCCOCCOCCNc1nc(N2CCN(C(=O)CCCCCCCCCCNC(=O)[C@H](CO)n3cc(CCCSC)nn3)CC2)nc(N2CCN(C(=O)CCCCCCCCCCNC(=O)[C@H](CCCN=C(N)N)n3cc(C[C@@H](C)CC)nn3)CC2)n1 the results were DNMT1 inh -105.4, STEP inh 18.6, LMPTP inh 16.8, Scp-1 inhibitor 62.7* and SUMO1 PPI mod 89.9*.
For CCN(CC(=O)Nc1c(F)cccc1F)C(=O)Cc1ccc(S(=O)(=O)N2CCOCC2)s1 the results were DNMT1 inh -2.7, STEP inh -2.1, LMPTP inh -6.7, Scp-1 inhibitor -6.8 and SUMO1 PPI mod -11.9.
`O=C(CSc1nc2cc(C(=O)O)ccc2c(=O)n1-c1ccc(F)cc1)Nc1ccc(F)c(F)c1F` gave DNMT1 inh -0.4, STEP inh 0.6, LMPTP inh -1.8, Scp-1 inhibitor -4.2 and SUMO1 PPI mod 6.3.
`NS(=O)(=O)c1ccc(-c2ccc(/C=C3\C(=O)Nc4cc(Cl)ccc43)o2)cc1` gave DNMT1 inh -14.2, STEP inh 0.1, LMPTP inh 22.0, Scp-1 inhibitor -10.6 and SUMO1 PPI mod 47.7*.
`COc1ccccc1Nc1nn2c(=O)c3ccc(C(=O)NCc4cccnc4)cc3nc2s1` gave DNMT1 inh 50.8*, STEP inh 3.4, LMPTP inh 1.9 and SUMO1 PPI mod 47.4*.
For Nc1nc(=S)c2ncn([C@@H]3O[C@H](CO)[C@@H](O)[C@H]3O)c2[nH]1 the results were DNMT1 inh 4.3, STEP inh 2.3, LMPTP inh -1.4, Scp-1 inhibitor -8.8 and SUMO1 PPI mod 1.8.
Screening CCN(CC)C(=O)c1ccc2c(=O)n(Cc3ccc4c(c3)OCO4)c(=S)[nH]c2c1 returned DNMT1 inh 1.5, STEP inh 1.3, LMPTP inh 0.4, Scp-1 inhibitor -16.7 and SUMO1 PPI mod -7.1.
`Cc1cc(C)nc(/N=C(\N)N(Cc2ccccc2)Cc2ccccc2)n1` gave DNMT1 inh 1.2, STEP inh 3.7, LMPTP inh -0.6, Scp-1 inhibitor 1.4 and SUMO1 PPI mod 1.7.
C#CCOCCOCCOCCNc1nc(N2CCN(C(=O)CCCCCCCCCCNC(=O)[C@H](CCCCN)n3cc(C[C@@H](C)CC)nn3)CC2)nc(N2CCN(C(=O)CCCCCCCCCCNC(=O)[C@H](CCCN=C(N)N)n3cc(C[C@@H](C)CC)nn3)CC2)n1 was read as DNMT1 inh -227.3, STEP inh 29.2, LMPTP inh 13.9, Scp-1 inhibitor 58.2* and SUMO1 PPI mod 72.1*.
Screening CC(=O)c1ccc(OCCOc2ccc([N+](=O)[O-])cc2)cc1 returned DNMT1 inh 2.4, STEP inh 0.2, LMPTP inh 0.0, Scp-1 inhibitor -10.4 and SUMO1 PPI mod -19.9.
`CCc1ccc(N(CC(=O)NCC2CCCO2)C(=O)CCC(=O)Nc2nccs2)cc1` (stereo unspecified) gave DNMT1 inh 5.5, STEP inh 1.7, LMPTP inh 1.2, Scp-1 inhibitor -0.6 and SUMO1 PPI mod 1.3.
For N=c1c(C(=O)NCc2ccco2)cc2c(=O)n3ccccc3nc2n1Cc1ccc(Cl)cc1 the results were DNMT1 inh 23.3, STEP inh 4.7, LMPTP inh 51.8*, Scp-1 inhibitor 16.3 and SUMO1 PPI mod 3.6.
For Cc1ccc(C)c(S(=O)(=O)Nc2cc(SCC(=O)O)c(O)c3ccccc23)c1 the results were DNMT1 inh 19.1, STEP inh 7.1, LMPTP inh 11.4, Scp-1 inhibitor 13.2 and SUMO1 PPI mod 91.0*.
